The target in series [1] is Human immunodeficiency virus type 1 integrase (Human immunodeficiency virus 1, UniProt Q7ZJM1). Description: Inhibition of strand transfer for HIV-1 integrase.
Series [2] in a line: Human plasma albumin binding in pH 7.4 at RT. The series is classed as ADME, cell-free. The method, boiled down: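 Binding to human plasma protein, mainly albumin, was measured by analytical HPLC with UV detection. The assay ran in pH 7.4 buffer at room temperature, and the result was reported as percent protein bound.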
Series [3] has as its system Human immunodeficiency virus. Kind of series: Antiviral activity in presence of 10% FBS against HIV-1 replication in cells. The series is classed as functional, Human immunodeficiency virus 1. Conditions: read-out: CIC95.
Series [4] concerns Human immunodeficiency virus. Description: Antiviral activity in presence of 50% NHS against HIV-1 replication in cells. The series is classed as functional, Human immunodeficiency virus 1. The conditions noted are these: read-out: CIC95.

Human immunodeficiency virus type 1 integrase, sequence (Q7ZJM1 whole entry): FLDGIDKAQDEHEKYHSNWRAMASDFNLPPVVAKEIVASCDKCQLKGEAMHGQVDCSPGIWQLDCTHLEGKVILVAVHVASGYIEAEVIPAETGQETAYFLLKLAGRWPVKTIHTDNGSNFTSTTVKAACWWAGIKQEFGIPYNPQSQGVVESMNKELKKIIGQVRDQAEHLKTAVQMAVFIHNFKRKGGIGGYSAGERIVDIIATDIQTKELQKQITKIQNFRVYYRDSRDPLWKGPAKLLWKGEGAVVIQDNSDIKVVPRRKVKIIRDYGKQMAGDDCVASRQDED

Turning to `O=C(NCc1ccc(F)cc1)c1ncc2cccnc2c1O`, in series [1], the 50% inhibitory concentration (IC50) was 32.8 nM. In series [2], this compound had an Activity of 99.2%. The IC95 was 1250 nM in series [3] (Human immunodeficiency virus 1) and 5000 nM in series [4] (Human immunodeficiency virus 1).
The compound `O=C1CC(c2nc(C(=O)NCc3ccc(F)cc3)c(O)c3ncccc23)NC(=O)N1` (single isomer, unassigned; (+)) displayed an IC50 in series [1] of 11 nM. Moreover, the IC95 in series [3] and in series [4] was 93.8 nM in each case.
For the compound `CN1C(=O)CC(c2nc(C(=O)NCc3ccc(F)cc3)c(O)c3ncccc23)N(C)C1=O` (racemic), in series [1], the IC50 was found to be 8.7 nM. In series [2], the Activity was 94.3%. For the same compound, the IC95 is reported as 18.6 nM in series [3] and 60.7 nM in series [4].
`CN1C(=O)CC(c2nc(C(=O)NCc3ccc(F)cc3)c(O)c3ncccc23)NC1=O` (racemic): in series [1], the half-inhibitory concentration (IC50) amounted to 12.8 nM. The IC95 in series [3] (Human immunodeficiency virus 1) turned out to be 31.3 nM; in series [4] (Human immunodeficiency virus 1), 62.5 nM.
Take `CN1C(=O)CC(c2nc(C(=O)NCc3ccc(F)cc3)c(O)c3ncccc23)N(C)C1=O` (single isomer, unassigned; (+)): the IC50 in series [1] was determined as 11.3 nM. The compound further came in with an Activity in series [2] of 96%. Also, the IC95 in series [3] is 41.7 nM; in series [4] it was 166.7 nM.
Taken in the same sequence, the figures for `O=C1CC(c2nc(C(=O)NCc3ccc(F)cc3)c(O)c3ncccc23)NC(=O)N1` (racemic) were 10 nM, 92.1%, 53.7 nM and 55.7 nM.
In series [1], `CN1C(=O)NC(=O)CC1c1nc(C(=O)NCc2ccc(F)cc2)c(O)c2ncccc12` (racemic) registered an IC50 of 12.5 nM. Besides, the IC95 in series [3] (Human immunodeficiency virus 1) and in series [4] (Human immunodeficiency virus 1) was 15.6 nM throughout.
For the compound `O=C1CC(c2nc(C(=O)NCc3ccc(F)cc3)c(O)c3ncccc23)NC(=O)N1` (single isomer, unassigned; (-)), in series [1], 13.3 nM corresponded to half-maximal inhibition (IC50). The IC95 in series [3] and in series [4] was 125 nM throughout.
Compound `CN1C(=O)CC(c2nc(C(=O)NCc3ccc(F)cc3)c(O)c3ncccc23)N(C)C1=O` (stereo in doubt; 14) gave a half-inhibitory concentration (IC50) in series [1] of 27.5 nM. This compound yielded an Activity in series [2] of 97.8%. The IC95 in series [3] turned out to be 250 nM; in series [4], 1000 nM.
Consider `CN1C(=O)CC(c2nc(C(=O)NCc3ccc(F)cc3)c(O)c3ncccc23)N(C)C1=O` (single isomer, unassigned; (-)), for which, in series [1], the half-maximal inhibitory concentration (IC50) turned out to be 35 nM. In series [2], this compound had an Activity of 95%. Besides, the IC95 in series [3] turned out to be 20.1 nM; in series [4], 40.2 nM.

Source of the values: ChEMBL document CHEMBL1142852, “A series of 5-(5,6)-dihydrouracil substituted 8-hydroxy-[1,6]naphthyridine-7-carboxylic acid 4-fluorobenzylamide inhibitors of HIV-1 integrase and viral replication in cells” (Bioorg Med Chem Lett, 2005).
